# XBP1 UPR activ – activators of adaptive arm of unfolded protein response (XBP1); CHO-XBP1 luciferase reporter, IRE1-XBP1 UPR activation, luminescence; percent of tunicamycin response, DMSO as zero; activation, % at 20 µM; 330,000 compounds, 0.33% hits;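 active = versus positive control, 20 µM dose yields 30% or more activation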
#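 Test system: CHO-XBP1 luciferase reporter cells | Buffer or medium: Serum-containing F12 medium, 10% FBS | Schedule: 6 h compound exposure at 37 °C, 5% CO2 | Detection: Steady-Glo luciferase glow luminescence, 10 min after reagent addition | Read-out basis: Activation, % of tunicamycin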
# T cruzi inh – blocks replication of Trypanosoma cruzi; 300,000 compounds, 1.4% hits; T. cruzi beta-gal in NIH3T3, luminescence, 90 h; inhibition, % (concentration not given with the values);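 active = mean inhibition across valid replicates above about 55%, limit read from the data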;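 also: signal also drops with host cell toxicity which is not excluded here; higher percent means less beta-gal luminescence so fewer parasites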
#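 System: NIH/3T3 fibroblasts plus reporter T. cruzi. Medium: DMEM plus 2% FBS. Probe or stimulus: 5000 reporter trypomastigotes per well. Compound: single 50 nL compound addition per well in DMSO. Incubation: co-culture of at least 90 h after 3 h attachment. Detection: GalScreen β-gal luminescence, detergent lysis, 60 min. Evaluation: parasite load inhibition, %.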
# Dynein cargo inh – blocks dynein driven cargo transport along microtubules; 3617.4 mouse cells, GR-EGFP nuclear translocation imaging; test concentration mostly 20 µM; stimulated with dexamethasone, 1 µM; active compounds read low; z-score, hits read low; 220,000 compounds, 0.47% hits; AID 1381;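 active = plate z-score of nuclear minus cytoplasmic receptor signal below a set negative limit, without overly bright fluorescence or cell loss, cut at about -3.5 in these data, passing the limit was not always enough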;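 also: z-score of nuclear minus cytoplasmic ring GR-EGFP intensity difference per well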
#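 Also added – dexamethasone, 1.0 µM final · Buffer or medium – tet-free, stripped-serum medium · Schedule – induction 48 h, compound 1 h, agonist 30 min · Detection – formaldehyde fixation, Hoechst nuclear stain, 10x automated fluorescence imaging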
# L major viab – reduces viability of Leishmania major promastigotes. 200,000 compounds, 9% hits. resazurin fluorescence viability. inhibition, % at 10 µM. AID 1063; in the data active = inhibition above about 50%;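 also: promastigotes grown with compound for 44 hours at 28 °C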
# CHOP UPR activ – activators of apoptotic arm of unfolded protein response (CHOP) | CHO-CHOP luciferase reporter, UPR activation, luminescence; percent of tunicamycin response over DMSO baseline | activation, % at 10 µM | 330,000 compounds, 0.34% hits;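 active = at 10 µM dose, activation of 40% or more, normalized to positive control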
#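 Assay system: CHO cells with stable CHOP pathway luciferase reporter; Buffer or medium: F12 plus 10% serum; Times: 16-18 h cell attachment, then 6 h compound exposure, 37 °C; Signal: luciferase luminescence; Read-out basis: percent activation relative to tunicamycin control; Control set: tunicamycin high control, DMSO low control.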
# CHOP inh – inhibitors of CHOP induction in ER stress response; 220,000 compounds, 3.8% hits; inhibition, % at 10 µM; CHO-K1 CHOP-promoter luciferase, tunicamycin-induced, 15-18 h; AID 2732;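 active = compounds that reduced the stress-induced luciferase reporter signal by more than about 70% of percent inhibition, limit read from the data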
# Numbers stand for hits; i = inactive; nt = no result given. Only a selection was taken, and hits are over-represented in it overall.
SMILES,XBP1 UPR activ,T cruzi inh,Dynein cargo inh,L major viab,CHOP UPR activ,CHOP inh
CCOc1ccc(OCCSc2nnnn2C2CCCCC2)cc1,i,i,i,i,i,79.8
Cc1cc(N2CCN(C)CC2)nc2ccc(NC(=S)NCc3cccs3)cc12,i,i,i,99.2,i,i
COc1ccc(C2c3c(ncn(CCN4CCOCC4)c3=N)Oc3ccc4ccccc4c32)cc1 (configuration not stated),i,i,i,100,i,i
OCCC1CN(Cc2cc3c(cc2Cl)OCO3)CCN1Cc1ccccc1 (configuration not stated),i,59,i,i,i,i
N#Cc1ccc(CN2CCN(C(=O)Cn3nc(C(N)=O)c4ccccc4c3=O)CC2)cc1,i,i,nt,nt,i,nt
COc1ccccc1NC(=O)c1cc(-c2ccc(OC)c(OC)c2)nc2ccccc12,i,i,nt,nt,i,nt
CC(C)CCNC(=O)C(c1ccco1)N(Cc1ccccc1)C(=O)c1snc(C(N)=O)c1N (configuration not stated),i,i,i,i,i,i
O=S(=O)(CC(CN1CCCCC1)N1CCCCC1)c1ccccc1 (configuration not stated),i,i,i,98,i,i
Cc1cc(C)n2nc(C(=O)NCc3cccc(C(F)(F)F)c3)nc2n1,i,76,i,i,i,i
CS(=O)(=O)N(CC(=O)Nc1cccc([N+](=O)[O-])c1)c1ccccc1,i,i,i,i,i,i
Cn1c(O)c(N=NC(=O)c2ccco2)c2ccccc21,i,i,i,i,i,i
CCOC(=O)c1sc(NC(=O)c2ccccc2)cc1C,i,i,i,i,i,i
O=C(NCC(c1cccnc1)N1CCN(c2ccc(F)cc2)CC1)c1ccc(F)cc1 (configuration not stated),i,59.6,i,88.5,i,i
CCn1cc(C(=O)NC(C)C23CC4CC(CC(C4)C2)C3)cn1 (configuration not stated),i,i,i,i,i,i
O=C(N/N=C/c1ccc([N+](=O)[O-])o1)c1cc(-c2ccncc2)nc2ccccc12,i,i,-5,99,i,i
COC(=O)Cc1c[nH]c2cccc(OCC(O)CN(Cc3ccc([N+](=O)[O-])cc3)C(C)(C)C)c12 (configuration not stated),i,65,i,i,i,i
CC(C)(C)n1nnnc1C(c1cccs1)N(Cc1ccccc1)Cc1ccco1 (configuration not stated),i,i,i,i,i,i
C[C@H](CO)N1C[C@H](C)[C@@H](CN(C)C(=O)Nc2ccccc2)Oc2c(NC(=O)C3CCCCC3)cccc2C1=O,i,nt,nt,nt,i,nt
O=C(/C=C/c1cccs1)NC(=S)NNC(=O)c1ccccc1O,i,i,i,99,i,i
O=C(CNS(=O)(=O)c1ccccc1F)NNC(=O)c1ccc(Br)cc1,i,nt,nt,nt,i,nt
COc1ccc(-c2c[n+](CC(=O)c3cccs3)c3n2CCC3)cc1,i,i,i,nt,i,i
CN1CCN(Cc2nc(Cc3ccccc3)no2)CC1c1ccccc1 (configuration not stated),i,i,i,i,i,i
O=C1CCC([N+](=O)[O-])C(c2cc(Br)ccc2F)N1 (configuration not stated),i,i,nt,nt,i,nt
O=C(c1cnn2c(C(F)(F)F)cc(-c3ccc(Br)cc3)nc12)N1CCOCC1,nt,i,i,i,nt,i
O=C(NCCCO)C(=O)Nc1cc2c3c(c1)CCN3C(=O)CC2,i,i,nt,nt,i,nt
SMILES,XBP1 UPR activ,T cruzi inh,Dynein cargo inh,L major viab,CHOP UPR activ,CHOP inh
Cc1ccc(N(Cc2ccc(C(=O)NCCSc3ccccn3)cc2)S(C)(=O)=O)cc1C,i,i,i,68,i,i
CC(C)CC(C(=O)NC1CCCC1)N(Cc1ccc2c(c1)OCO2)C(=O)c1snc(C(N)=O)c1N (configuration not stated),i,i,i,i,i,81
COc1ccc(Cc2nc3ccc(C(=O)NCCCSC)cc3o2)cc1OC,i,i,nt,nt,i,nt
COc1ccc(CCN=C(N)NS(=O)(=O)c2ccc(OC)cc2)cc1,i,i,i,i,i,i
Cc1ccc(N2C(N)=C(C#N)C(c3ccsc3)C3=C2CC(C)(C)CC3=O)cc1 (configuration not stated),i,i,i,73,i,i
CCOC(=O)c1ccc(S(=O)(=O)NNC(=O)Cc2csc(C)n2)cc1,i,nt,nt,nt,i,nt
Cc1cc(-c2ccc(S(=O)(=O)N3CCN(c4cccc(C)c4C)CC3)s2)on1,i,i,nt,nt,i,nt
Cc1c(C(=O)N2CCNCC2)oc2ccccc12,i,i,nt,nt,i,nt
O=C1/C(=C/c2cccnc2)SC(=S)N1N1CCOCC1,i,i,i,nt,i,i
CCOc1cc(CNCc2cccnc2)ccc1OCC(=O)NC(C)(C)C,i,i,i,83,i,i
Cc1nc(N2CCCC2)c2nnn(Cc3ccccc3Cl)c2n1,i,nt,i,i,i,73.3
COc1ccc(C(=O)Nc2cccc(C(=O)NCc3ccccc3)c2)cc1,i,i,i,i,i,i
Fc1ccccc1N1CCN(C2CCCN(Cc3cccc(C(F)(F)F)c3)C2)CC1 (configuration not stated),i,72,nt,nt,i,nt
Cn1c(=O)c2c(nc(SCCN3CCCCC3)n2Cc2ccccc2)n(C)c1=O,i,i,i,90,i,i
COC(=O)c1nc2n(n1)C(c1cc(OC)ccc1OC)C(C(=O)OC1CCCCC1)=C(C)N2 (configuration not stated),i,i,i,i,i,80
Cn1ncc2c(N3CCN(c4ccc(Cl)c(Cl)c4)CC3)ncnc21,i,i,i,i,i,84
CC1CCN(c2nc3c(c(=O)[nH]c(=O)n3C)n2CC(C)CSc2nnnn2-c2ccccc2)CC1 (configuration not stated),i,i,i,98,i,i
CC(=O)Nc1ccc(NC(=O)Cn2nc([N+](=O)[O-])c(Br)c2C)cc1,i,i,i,i,i,i
COc1ccc(C(=O)N/C(=C\c2ccc3c(c2)OCO3)C(=O)N2CCOCC2)cc1,i,i,nt,nt,i,nt
COCCN1C=C(C(=O)OC)C(c2ccc3c(c2)OCO3)C(C(=O)OC)=C1,i,i,i,i,i,i
CN1CCN(/N=C/c2ccc(-c3ccc([N+](=O)[O-])cc3Cl)o2)CC1,i,59,i,i,i,i
O=c1[nH]c(-c2ccc(F)cc2)nc2c1sc(=S)n2-c1ccccc1,i,i,i,i,i,i
CCOC(=O)c1c(NC(=S)NCc2ccccc2)sc2c1CCN(C(=O)OCC)C2,i,i,i,nt,i,i
O=C(NCc1cccnc1)c1ccc(-c2cccc(Cl)c2Cl)o1,i,57.9,i,i,i,i
Cc1cc(N2CCN(C)CC2)nc2ccc(NC(=S)NCCC(C)C)cc12,i,57,nt,nt,i,nt
CC(C)Cn1c(=S)[nH]c2ccccc2c1=O,i,i,i,i,i,i
O=C(NNc1nc2ccccc2s1)Nc1ccc(F)cc1,i,i,i,nt,i,i
COc1cc2ccccc2cc1C(=O)N(CCN(C)C)c1nc2c(F)cc(F)cc2s1,i,i,nt,nt,i,nt

# Screens: PubChem BioAssay, several laboratories
